# Experimental data: ChEMBL document CHEMBL3763142, “Discovery of potent anti-tuberculosis agents targeting leucyl-tRNA synthetase” (Bioorg Med Chem, 2016)
# Tests used:
# [1] = Inhibition of Mycobacterium tuberculosis leucyl-tRNA synthetase assessed as reduction of [14C]-L-leucine ligation to tRNA incubated for 5 mins by scintillation counting method in presence of ATP
# In short: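 His-tag Ni-NTA-purified M. tuberculosis LeuRS (25 nM) expressed in E. coli Rosetta (DE3). Buffer: 100 mM Tris-HCl pH 8.0, 10 mM MgCl2, 2 mM DTT, 90 µM [14C]-L-leucine, 4 mg/ml E. coli tRNA. Inhibitor (DMSO) preincubated 5 min at 37 °C; started with 2 mM ATP (final). TCA-quenched, scintillation-counted; at least triplicates averaged for IC50.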
# [2] = test system: Mycobacterium tuberculosis; experiment: Antimicrobial activity against Mycobacterium tuberculosis H37Rv assessed as growth inhibition after 5 days by fluorescence analysis; details: 120 h
# [3] = biological target: Leucine--tRNA ligase, cytoplasmic (Homo sapiens, UniProt Q9P2J5); experiment: Inhibition of human leucyl-tRNA synthetase assessed as reduction of [14C]-L-leucine ligation to tRNA incubated for 5 mins by scintillation counting method in presence of ATP
# [4] = test system: Mycobacterium tuberculosis; experiment: Antimicrobial activity against Mycobacterium tuberculosis infected in mouse J774 cells assessed as log reduction of bacterial burden at 0.8 ug/ml after 7 days; type: functional
# In short: (§1)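 J774 cells in RPMI 1640 with L-glutamine/FBS, 2.0*10^5 per well, then switched to 1% FBS. Infected 4 h at MOI 5, washed, drug added for 7 days. At 0 and 7 d, lysed with SDS, DNase-treated and plated on 7H10 agar for CFU. Log reduction is from 0 h to day 7; duplicates, rifampin positive control.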
# [5] = test system: Mycobacterium tuberculosis; experiment: Antimicrobial activity against Mycobacterium tuberculosis infected in mouse J774 cells assessed as log reduction of bacterial burden at 8 ug/ml after 7 days; type: functional; in short: as §1
# [6] = test system: Mycobacterium tuberculosis; experiment: Antimicrobial activity against Mycobacterium tuberculosis infected in mouse J774 cells assessed as log reduction of bacterial burden at 80 ug/ml after 7 days; type: functional; in short: as §1
# [7] = Cytotoxicity against mouse J774 cells assessed as cell viability at 0.8 ug/ml by MTT assay; type: cell-based; details: read-out: Activity
# In short: (§2)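 MTT proliferation assay on uninfected J774 macrophages, run in parallel with the intracellular infection assay at the same three concentrations. Reported as percentage viability.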
# [8] = Cytotoxicity against mouse J774 cells assessed as cell viability at 8 ug/ml by MTT assay; type: cell-based; details: read-out: Activity; in short: as §2
# [9] = Cytotoxicity against mouse J774 cells assessed as cell viability at 80 ug/ml by MTT assay; type: cell-based; details: read-out: Activity; in short: as §2
# Leucine--tRNA ligase, cytoplasmic, sequence (Q9P2J5 whole entry): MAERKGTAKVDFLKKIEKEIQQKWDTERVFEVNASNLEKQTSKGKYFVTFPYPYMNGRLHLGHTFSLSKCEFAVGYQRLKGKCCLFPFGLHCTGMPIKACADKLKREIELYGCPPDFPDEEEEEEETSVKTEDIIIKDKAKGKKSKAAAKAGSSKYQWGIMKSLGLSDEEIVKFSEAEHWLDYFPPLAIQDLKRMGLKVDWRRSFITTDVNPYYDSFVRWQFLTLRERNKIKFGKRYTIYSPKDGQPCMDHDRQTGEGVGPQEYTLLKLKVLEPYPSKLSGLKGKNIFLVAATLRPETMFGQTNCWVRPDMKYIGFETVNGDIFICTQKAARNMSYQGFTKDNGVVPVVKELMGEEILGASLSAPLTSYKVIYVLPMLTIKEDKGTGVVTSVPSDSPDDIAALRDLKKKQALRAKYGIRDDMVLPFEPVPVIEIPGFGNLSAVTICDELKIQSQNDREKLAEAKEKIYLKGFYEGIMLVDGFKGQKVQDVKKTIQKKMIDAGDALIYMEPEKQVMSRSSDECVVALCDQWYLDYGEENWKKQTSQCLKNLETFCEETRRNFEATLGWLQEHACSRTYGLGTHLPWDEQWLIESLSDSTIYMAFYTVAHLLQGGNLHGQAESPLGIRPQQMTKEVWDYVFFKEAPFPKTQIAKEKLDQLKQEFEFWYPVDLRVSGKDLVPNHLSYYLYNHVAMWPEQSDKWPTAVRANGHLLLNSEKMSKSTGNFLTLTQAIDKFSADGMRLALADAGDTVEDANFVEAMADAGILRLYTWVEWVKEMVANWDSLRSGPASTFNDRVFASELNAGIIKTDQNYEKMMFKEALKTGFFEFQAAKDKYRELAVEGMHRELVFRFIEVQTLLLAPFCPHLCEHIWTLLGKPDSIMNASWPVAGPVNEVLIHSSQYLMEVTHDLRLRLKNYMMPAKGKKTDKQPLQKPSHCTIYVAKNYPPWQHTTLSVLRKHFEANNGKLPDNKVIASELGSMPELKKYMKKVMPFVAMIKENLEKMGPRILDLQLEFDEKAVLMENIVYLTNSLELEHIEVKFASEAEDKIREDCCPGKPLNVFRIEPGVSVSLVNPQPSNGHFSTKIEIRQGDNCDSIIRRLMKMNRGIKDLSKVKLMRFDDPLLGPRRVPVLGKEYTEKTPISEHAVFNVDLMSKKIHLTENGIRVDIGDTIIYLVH
smiles,measurement,setting,value
CC(/C=C1\SC(=S)N(CCC(=O)Nc2ccc(O)cc2)C1=O)=C\c1ccccc1,IC50,[1],22.2 µM
CCOC(=O)c1sc(N/N=C/c2ccc(O)c(OC)c2)nc1C,IC50,[2],59 µM
same,IC90,[2],> 200 µM
same,MIC,[2],81 µM
same,IC50,[1],11.4 µM
same,IC50,[3],116 µM
O=[N+]([O-])c1cccc(-c2csc(N/N=C/c3cccc(O)c3)n2)c1,IC50,[1],> 20 µM
O=[N+]([O-])c1cc(/C=N\Nc2nccs2)ccc1O,IC50,[2],59.4 µM
same,IC90,[2],> 100 µM
same,IC50,[1],20 µM
COc1cc(/C=N/Nc2nccs2)ccc1O,IC50,[1],> 20 µM
COc1cc(/C=N/Nc2nc(C)cs2)cc(Br)c1O,IC50,[1],> 20 µM
O=[N+]([O-])c1ccc(-c2csc(N/N=C\c3ccc(O)c([N+](=O)[O-])c3)n2)cc1,IC50,[2],> 100 µM
same,IC90,[2],> 100 µM
same,IC50,[1],20 µM
CC(=O)c1sc(N/N=C/c2cc(Br)ccc2O)nc1C,IC50,[1],> 20 µM
Oc1ccc(/C=N/Nc2nc(-c3ccccc3)c(-c3ccccc3)s2)cc1,IC50,[1],> 20 µM
COc1cc(/C=N/Nc2nc(-c3ccc(Br)cc3)cs2)cc(OC)c1OC,IC50,[1],> 20 µM
COc1cc(/C=N\Nc2nc(-c3ccc(Br)cc3)cs2)cc([N+](=O)[O-])c1O,Activity,[4],1.96 deltalog10CFU
same,Activity,[5],1.42 deltalog10CFU
same,Activity,[6],1.2 deltalog10CFU
same,viability at 0.8 ug/ml,[7],100%
same,viability at 8 ug/ml,[8],< 10%
same,viability at 80 ug/ml,[9],10%
same,IC50,[2],10 µM
same,IC90,[2],13.5 µM
same,MIC,[2],25 µM
same,IC50,[1],6 µM
same,IC50,[3],116 µM
COc1cc(/C=N/Nc2nc(-c3ccccc3)cs2)cc(Br)c1O,IC50,[1],> 20 µM
COc1cc(/C=N/Nc2nccs2)cc(OC)c1O,IC50,[1],> 20 µM
CCOC(=O)Cc1csc(N/N=C/c2cc(Br)c(O)c(Br)c2)n1,IC50,[1],> 20 µM
COc1cc(/C=N/Nc2nc(-c3cccc([N+](=O)[O-])c3)cs2)cc(Br)c1O,IC50,[1],> 20 µM
COc1cc(/C=N/Nc2nc(-c3cccc([N+](=O)[O-])c3)cs2)cc(OC)c1O,IC50,[1],> 20 µM
COc1cc(/C=N/Nc2nc(-c3ccc(Cl)cc3Cl)cs2)ccc1O,IC50,[1],> 20 µM
O=[N+]([O-])c1ccc(-c2csc(N/N=C/c3cc(Br)c(O)c(Br)c3)n2)cc1,IC50,[2],130 µM
same,IC90,[2],> 200 µM
same,MIC,[2],> 200 µM
same,IC50,[1],2.27 µM
same,IC50,[3],18.7 µM
COc1cc(/C=N/Nc2nc(-c3ccccc3)cs2)cc(OC)c1O,IC50,[1],> 20 µM
Oc1ccc(Br)cc1/C=N/Nc1nccs1,IC50,[1],> 20 µM
COc1cc(/C=N/Nc2nc(-c3ccc(Cl)cc3)cs2)cc(Br)c1O,IC50,[2],200 µM
same,IC90,[2],> 200 µM
same,MIC,[2],> 200 µM
same,IC50,[1],4.54 µM
same,IC50,[3],27.6 µM
Cc1nc(N/N=C/c2ccc(O)cc2)sc1C,IC50,[1],> 20 µM
O=C(O)c1ccc(/C=N/Nc2nccs2)cc1,IC50,[1],> 20 µM
O=[N+]([O-])c1ccc(-c2csc(N/N=C/c3cc(Br)cc(Br)c3O)n2)cc1,IC50,[2],86 µM
same,IC90,[2],> 200 µM
same,MIC,[2],> 200 µM
same,IC50,[1],19.3 µM
CC(/C=C1\SC(=S)N(CCC(=O)Nc2ccc(C(=O)O)c(O)c2)C1=O)=C\c1ccccc1,IC50,[1],> 50 µM
COc1cc(/C=N/Nc2nc(C)c(C(C)=O)s2)cc(Br)c1O,IC50,[1],> 20 µM
COc1cc(/C=N\Nc2nc(-c3ccc([N+](=O)[O-])cc3)cs2)cc([N+](=O)[O-])c1O,IC50,[2],20.6 µM
same,IC90,[2],28.8 µM
same,MIC,[2],50 µM
same,IC50,[1],8 µM
same,IC50,[3],45.8 µM
COc1cc(/C=N/Nc2nc(-c3cccc([N+](=O)[O-])c3)cs2)ccc1O,IC50,[2],> 200 µM
same,IC90,[2],> 200 µM
same,MIC,[2],> 200 µM
same,IC50,[1],15.9 µM
COc1cc(/C=N/Nc2nccs2)cc(Br)c1O,IC50,[1],> 20 µM
COc1ccc(/C=N/Nc2nc(-c3ccccc3)c(-c3ccccc3)s2)cc1O,IC50,[1],> 20 µM
COc1cc(/C=N/Nc2nc(-c3ccccc3)c(-c3ccccc3)s2)cc(OC)c1O,IC50,[1],> 20 µM
O=[N+]([O-])c1cccc(-c2csc(N/N=C/c3ccccc3O)n2)c1,IC50,[1],> 20 µM
CO[C@H]1/C=C/O[C@@]2(C)Oc3c(C)c(O)c4c(O)c(c(/C=N/N5CCN(C)CC5)c(O)c4c3C2=O)NC(=O)/C(C)=C\C=C\[C@H](C)[C@H](O)[C@@H](C)[C@@H](O)[C@@H](C)[C@H](OC(C)=O)[C@@H]1C [RIFAMPIN],Activity,[4],1.06 deltalog10CFU
same,Activity,[5],2.39 deltalog10CFU
same,Activity,[6],2.86 deltalog10CFU
same,viability at 0.8 ug/ml,[7],95%
same,viability at 8 ug/ml,[8],85%
same,viability at 80 ug/ml,[9],73%
